Experimental data taken from paper PMC11276401 (RSC Advances, 2024).
Values joined by “and” are separate entries in the source; they are usually repeats but may differ in a detail not shown here. Equal values may be shown once.

Tests used:
MCF-7 = assay: SRB assay, in vitro anticancer activity; assay type: cell-based; settings: Homo sapiens, MCF7, 48 h, read-out: GI50 MCF-7
HeLa = assay: SRB assay, in vitro anticancer activity; assay type: cell-based; settings: Homo sapiens, 48 h, read-out: GI50 HeLa
MIAPACA = assay: SRB assay, in vitro anticancer activity; assay type: cell-based; settings: Homo sapiens, MIA PaCa-2, 48 h, read-out: GI50 MIAPACA
HeLa and MIAPACA = assay: SRB assay, range stated over two cell lines; assay type: cell-based; settings: Homo sapiens, read-out: GI50 against HeLa and MIAPACA
[1] = test system: caspase 3/7 in MCF-7 cells; assay: Caspase-Glo 3/7 activation assay; assay type: cell-based, human; settings: 20 μg ml^−1, 24 h
Procedure, shortened: (§1)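 Caspase 3/7 activation in the named human cancer cells is expressed as percent activation after treatment with the test compound. Podophyllotoxin is run alongside as the positive control.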

bovine brain tubulin = assay: Tubulin polymerization assay; assay type: biochemical; settings: read-out: Tubulin polymerization inhibition IC50; 2 mg/mL tubulin, 37 °C
[2] = test system: caspase 3/7, 8, and 9 in HeLa, MCF-7 and MIA PaCa2 cancer cells; assay: Caspase 3/7, 8 and 9 activation, values not assigned to a caspase or cell line; assay type: cell-based, human; settings: MCF-7 and MIA PaCa2 cells, assignment and concentration not clear
MCF-7, HeLa and MIAPACA = assay: SRB assay, range stated over three cell lines; assay type: cell-based; settings: Homo sapiens, read-out: GI50 against three cell lines
Procedure, shortened: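 Human MCF-7, HeLa and MIA PaCa-2 cancer cell lines are exposed to the test compounds, with podophyllotoxin as positive control. Growth inhibition is reported as GI50.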

[3] = test system: caspase 3/7 in MIA PaCa2 cells; assay: Caspase-Glo 3/7 activation assay; assay type: cell-based, human; settings: 20 μg ml^−1, 24 h
Procedure, shortened: as §1

[4] = test system: caspase 3/7 in HeLa cells; assay: Caspase-Glo 3/7 activation assay; assay type: cell-based, human; settings: 20 μg ml^−1, 24 h
Procedure, shortened: as §1

Row | Structure (SMILES) | GI50 (MCF-7) | GI50 (HeLa) | GI50 (MIAPACA) | GI50 (HeLa and MIAPACA) | caspase 3/7 activation [1] | IC50 (bovine brain tubulin) | caspase 3/7, 8, and 9 activations [2] | GI50 (MCF-7, HeLa and MIAPACA) | caspase 3/7 activation [3] | caspase 3/7 activation [4]
1 | COc1cc([C@@H]2c3cc4c(cc3[C@@H](OCc3cc(-c5cccc(Cl)c5)no3)[C@H]3COC(=O)C23)OCO4)cc(OC)c1OC (some centres unmarked) [Compound 6k] | 3.15 ± 0.43 µM | 9.68 ± 3.12 µM | 18.3 ± 2.87 µM | – | – | – | – | – | – | –
2 | COc1cc([C@@H]2c3cc4c(cc3[C@@H](OCc3cc(-c5ccc([N+](=O)[O-])cc5)no3)[C@H]3COC(=O)C23)OCO4)cc(OC)c1OC (some centres unmarked) [Compound 6j] | 0.23 ± 0.12 µM | 1.11 ± 0.29 µM | 1.54 ± 0.18 µM | 1.03 to 1.54 µM | 90.1% | 1.32 µM | – | – | – | –
3 | COc1cc([C@@H]2c3cc4c(cc3[C@@H](OCc3cc(-c5cc(Cl)cc(Cl)c5)no3)[C@H]3COC(=O)C23)OCO4)cc(OC)c1OC (some centres unmarked) [Compound 6m] | 0.36 ± 0.17 µM | 2.19 ± 0.84 µM | 2.33 ± 0.18 µM | – | – | 3.79 µM | 44.8% and 53.4% and 65.0% and 63.0% and 41.9% and 51.7% | – | – | –
4 | COc1cc([C@@H]2c3cc4c(cc3[C@@H](OCc3cc(-c5ccc(Cl)cc5)no3)[C@H]3COC(=O)C23)OCO4)cc(OC)c1OC (some centres unmarked) [Compound 6f] | 2.13 ± 0.37 µM | 3.05 ± 1.02 µM | 3.14 ± 0.32 µM | – | – | – | – | – | – | –
5 | COc1cc([C@@H]2c3cc4c(cc3[C@@H](OCc3cc(-c5ccc(F)cc5)no3)[C@H]3COC(=O)C23)OCO4)cc(OC)c1OC (some centres unmarked) [Compound 6h] | 4.87 ± 0.79 µM | 6.12 ± 1.08 µM | 13.1 ± 3.27 µM | – | – | – | – | – | – | –
6 | COc1cc([C@@H]2c3cc4c(cc3[C@@H](OCc3cc(-c5cc(C)cc(C)c5)no3)[C@H]3COC(=O)C23)OCO4)cc(OC)c1OC (some centres unmarked) [Compound 6d] | 1.34 ± 0.23 µM | 2.74 ± 0.52 µM | 2.28 ± 0.29 µM | – | – | – | – | – | – | –
7 | COc1cc([C@@H]2c3cc4c(cc3[C@@H](OCc3cc(-c5cccc(C)c5)no3)[C@H]3COC(=O)C23)OCO4)cc(OC)c1OC (some centres unmarked) [Compound 6c] | 3.92 ± 0.82 µM | 3.83 ± 1.54 µM | 4.67 ± 1.93 µM | – | – | – | – | – | – | –
8 | COc1cc([C@@H]2c3cc4c(cc3[C@H](O)[C@H]3COC(=O)[C@H]23)OCO4)cc(OC)c1OC [Podophyllotoxin, podophyllotoxin, reference compound] | 0.31 ± 0.19 µM | 0.74 ± 0.23 µM | 0.51 ± 0.12 µM | 0.51 to 0.74 µM | 91.9% | 0.84 µM | – | 0.31 to 0.51 µM | 88.6% | 86.9%
9 | COc1cc([C@@H]2c3cc4c(cc3[C@@H](OCc3cc(-c5ccc(Br)cc5)no3)[C@H]3COC(=O)C23)OCO4)cc(OC)c1OC (some centres unmarked) [Compound 6g] | 4.32 ± 0.83 µM | 7.48 ± 0.69 µM | 6.84 ± 2.01 µM | – | – | – | – | – | – | –
